Experimental data published in article PMC9828401 (Acta Biochimica et Biophysica Sinica, 2022).
“Also recorded” adds a separate entry of the source. Where two headings read alike, the source gives them in different places. Ends that are not written are not given here.

How the values were obtained:
PAC1-R [1] = conditions: cited from earlier work
[2] = system: PAC1-R promoter sequence (−2019 bp to −1739 bp); test: ChIP-PCR, PAC1-R promoter sequence, RGC-5 cells; format: cell-based, mouse; conditions: RGC-5, 1 μM, 15 min; antibody to PAC1-R C-terminus; 280 bp product
PAC1-R in RGC-5 cells = format: cell-based, mouse; conditions: 15 min; for PAC1-R level in RGC-5 cells (immunofluorescence) / nuclear translocation of PAC1-R in RGC-5 cells: 1 μM
PAC1R-eGFP = test: Confocal microscopy of nuclear translocation of PAC1R-eGFP in PAC1R-CHO cells; format: cell-based, mouse; conditions: 1 μM, 15 min, vs control cells
Procedure, shortened: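 CHO-K1 cells (DMEM, 10% FBS, 37°C, 5% CO₂) stably transfected with C-terminally eGFP-tagged wild-type or Cys25Ala PAC1-R, selected with G418 (0.8–1 mg/mL) and cloned by limiting dilution; at least three matched clones were used. Cells were exposed to 1 μM test compound for 15 min, then imaged by confocal microscopy (ex 488/em 545 nm). Translocation was taken as nuclear/whole-cell fluorescence, with ≥3 replicates repeated three times.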

RGC-5 cells [3] = test: TUNEL assay, MPP-treated RGC-5 cells; format: cell-based, mouse; conditions: 8 mM MPP; for TUNEL signal (MPP-induced apoptosis): pre-treatment with 10 μM peptide
[4] = ref [20], [21]; cited from earlier work
PAC1-R promoter = PAC1-R promoter activity assay; format: cell-based, mouse; conditions: RGC-5
RGC-5 cells [5] = test: MTT cell viability assay, MPP-treated RGC-5 PD cell model; format: cell-based, mouse; conditions: for protection against decrease of cell viability induced by MPP: 0.1–100 μM, 2 h before 8 mM MPP
Procedure, shortened: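 RGC-5 cells were seeded at 4×10⁴ per well and pretreated with test compound (0.1–100 μM) for 2 h before 8 mM MPP. After 24 h, MTT (0.5 mg/mL) was added for 4 h and formazan was dissolved in isopropanol. Readout was OD₅₇₀, expressed as % of cells without MPP. At least four parallel replicates, repeated three times.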

PACAP promoter = PACAP promoter activity assay; format: cell-based, mouse; conditions: RGC-5; for positive effect on PACAP’s promoter activity: over 10 μM
PACAP = PACAP level determined by ELISA in RGC-5 cells; format: cell-based, mouse; conditions: for positive effect on PACAP expression level: over 10 μM
[6] = system: PACAP promoter sequence (−858 bp to −536 bp); test: ChIP-PCR, PACAP promoter sequence, RGC-5 cells; format: cell-based, mouse; conditions: RGC-5, 1 μM, 15 min; antibody to PAC1-R C-terminus; 320 bp product
[7] = system: M-PAC1R(Cys25/Ala25)-eGFP; test: Confocal microscopy of nuclear translocation of M-PAC1R; format: cell-based, mouse; conditions: 1 μM, 15 min
Procedure, shortened: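 CHO-K1 cells stably expressing C-terminally eGFP-tagged PAC1-R Cys25/Ala25 mutant, from lipofection, G418 (0.8–1 mg/mL) selection and limiting-dilution cloning; at least three clones with similar receptor levels run in parallel. Cells grown in 10% FBS medium at 37°C, 5% CO₂. Exposed to 1 μM test compound or none for 15 min; eGFP imaged by confocal microscopy (ex 488 nm, em 545 nm). ≥3 replicates, repeated three times.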

PAC1-R [8] = test: Western blot of PAC1-R in RGC-5 cells; format: cell-based, mouse; conditions: for PAC1-R expression by Western blot: 0.1 μM to 100 μM
Procedure, shortened: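 RGC-5 cells (F12, 10% FBS) were treated for 30 min with test compound (0.01–100 μM), with or without 50 μM 2-bromopalmitate; controls received serum-free medium. Blots were run by SDS-PAGE/PVDF, probed with rabbit anti-PAC1-R (C-terminal aa 506–525) and anti-β-actin, and detected with HRP-ECL.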

PAC1-R [9] = conditions: cited from earlier work; remark: listed apart in the source
PAC1-R [10] = conditions: cited from earlier work; remark: listed apart in the source
PAC1-EC1 = PAC1-EC1 pre-saturated with PACAP(28–38); previous study; ref [19]; cited from earlier work
[11] = ref [10]; cited from earlier work
[12] = biological target: T1, recombinant PAC1-EC1 protein; test: ITC
T1 chain: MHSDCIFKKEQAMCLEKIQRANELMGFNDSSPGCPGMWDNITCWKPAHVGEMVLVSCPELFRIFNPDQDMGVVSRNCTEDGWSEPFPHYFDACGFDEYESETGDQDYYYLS

[13] = RGC-5, 50 μM 2-bromopalmitate with 1 μM peptide

Molecule: GKRYKQRVKNK [PACAP(28-38)]
- binding to allosteric regulatory site (PAC1-R [1]; ref [16], [17]): binds to the allosteric regulatory site through both conformational and charge interaction
- ChIP-PCR band for PAC1-R promoter sequence [2]: positive band
- PAC1-R level in RGC-5 cells (immunofluorescence) (PAC1-R in RGC-5 cells): increase the PAC1-R level
- nuclear translocation of PAC1-R in RGC-5 cells (PAC1-R in RGC-5 cells): induce significant nuclear translocation of PAC1-R
- nuclear translocation of PAC1R-eGFP (PAC1R-eGFP): significantly detected
- TUNEL signal (MPP-induced apoptosis) (RGC-5 cells [3]; 24 h): significantly reduced
- cytoprotective activities [4]: significant cytoprotective activities
- promoter activity of PAC1-R (PAC1-R promoter; 0.1 μM–1 μM, 15 min): significantly enhanced
- promoter activity of PAC1-R (PAC1-R promoter; 0.1–100 μM, 15 min (legend of Figure 3B), *P<0.01 vs 0 μM): significantly enhanced
- protection against decrease of cell viability induced by MPP (RGC-5 cells [5]; RGC-5, 24 h, MTT): significantly blocked
- promoter activity of PACAP (PACAP promoter; 0.1 μM–10 μM, 15 min): significantly enhanced; also recorded: increased
- positive effect on PACAP’s promoter activity (PACAP promoter): decreased
- expression level of PACAP (ELISA) (PACAP; 0.01 μM–10 μM, 30 min): significantly increase
- expression level of PACAP (ELISA) (PACAP; 0.1 μM–10 μM, 30 min): increased
- positive effect on PACAP expression level (PACAP): decreased
- ChIP-PCR band for PACAP promoter sequence [6]: positive band
- nuclear translocation of M-PAC1-R (Cys25/Ala25) [7]: significantly weaker than that of the wild-type PAC1-R; also recorded: can not induce significant trafficking or aggregation
- PAC1-R expression by Western blot (PAC1-R [8]; 30 min): increased positively with the concentrations
- PAC1-R truncated form (about 35 kDa) (PAC1-R [8]; Western blot, 30 min): induced

Molecule: PACAP38: form of PACAP, ligand of PAC1-R (HSDGIFTDSYSRYRKQMAVKKYLAAVLGKRYKQRVKNK; ends and bridges not checked; UniProt P18509 132-169, looked up)
- activation of PAC1-R (PAC1-R [9]; compared with PACAP27, ref [2]): significantly more complete and effective activity than PACAP27
- PAC1-R’s own expression (PAC1-R [10]; ref [22], [23]): up-regulate PAC1-R’s own expression
- nuclear translocation of PAC1-R (PAC1-R [10]; ref [22], [23]): induce the nuclear translocation of PAC1-R

Molecule: GRKKRRQRRRP [TAT]
- binding signal from titration of TAT (PAC1-EC1): no binding signal is detected
- binding to allosteric regulatory site (PAC1-R [1]; ref [19]): binds to the same allosteric regulatory site mainly through charge interaction
- ChIP-PCR band for PAC1-R promoter sequence [2]: positive band
- PAC1-R level in RGC-5 cells (immunofluorescence) (PAC1-R in RGC-5 cells): increase the PAC1-R level
- nuclear translocation of PAC1-R in RGC-5 cells (PAC1-R in RGC-5 cells): induce significant nuclear translocation of PAC1-R
- nuclear translocation of PAC1R-eGFP (PAC1R-eGFP): significantly detected
- TUNEL signal (MPP-induced apoptosis) (RGC-5 cells [3]; 24 h): significantly reduced
- cytoprotective activities [4]: significant cytoprotective activities
- promoter activity of PAC1-R (PAC1-R promoter; 0.1 μM–1 μM, 15 min): significantly enhanced
- protection against decrease of cell viability induced by MPP (RGC-5 cells [5]; RGC-5, 24 h, MTT): significantly blocked
- promoter activity of PACAP (PACAP promoter; 0.01 μM–10 μM, 15 min): significantly enhanced
- promoter activity of PACAP (PACAP promoter; 0.1 μM–10 μM, 15 min): increased
- positive effect on PACAP’s promoter activity (PACAP promoter): decreased
- expression level of PACAP (ELISA) (PACAP; 0.1 μM–10 μM, 30 min): significantly increase; also recorded: increased
- positive effect on PACAP expression level (PACAP): decreased
- ChIP-PCR band for PACAP promoter sequence [6]: positive band
- nuclear translocation of M-PAC1-R (Cys25/Ala25) [7]: significantly weaker than that of the wild-type PAC1-R; also recorded: can not induce significant trafficking or aggregation
- PAC1-R expression by Western blot (PAC1-R [8]; 30 min): increased positively with the concentrations
- PAC1-R truncated form (about 35 kDa) (PAC1-R [8]; Western blot, 30 min): induced

Molecule: PACAP(6-38): PAC1-R antagonist (FTDSYSRYRKQMAVKKYLAAVLGKRYKQRVKNK; ends and bridges not checked; UniProt P18509 137-169, looked up, fragment)
- antagonism of PAC1-R (PAC1-R [9]; ref [15]): full antagonist

Molecule: C[n+]1ccc(-c2ccccc2)cc1 [MPP, 1-methyl-4-phenylpyridinium, reference compound]
- number of TUNEL-positive cells (RGC-5 cells [3]; 24 h): increased the number of TUNEL-positive cells
- apoptosis in RGC-5 cells (RGC-5 cells [5]; 8 mM MPP, MTT assay): significant apoptosis
- cells remaining viable after MPP (RGC-5 cells [5]; RGC-5, 8 mM MPP, 24 h, MTT, % of cells without MPP): about 31%

Molecule: pituitary adenylate cyclase-activating polypeptide (HSDGIFTDSYSRYRKQMAVKKYLAAVLGKRYKQRVKNK; ends and bridges not checked; UniProt P18509 132-169, looked up) [PACAP]
- therapeutic effect mediated by PAC1-R [11]: significant therapeutic effect

Molecule: CCCCCCCCCCCCCCC(Br)C(=O)O (stereo not drawn) [2-bromopalmitate, reference compound]
- inhibition of nuclear translocation of PAC1-R induced by PACAP(28-38) or TAT (PAC1-R in RGC-5 cells; [13]): effectively inhibited
- inhibition of up-regulation of PAC1-R induced by PACAP(28-38) or TAT (PAC1-R in RGC-5 cells; [13]): effectively inhibited
- inhibition of anti-apoptotic activities of PACAP(28-38) and TAT (RGC-5 cells [3]; 50 μM 2-bromopalmitate, TUNEL): significantly inhibited
- inhibition of PACAP(28-38)- or TAT-induced PAC1-R promoter activity (PAC1-R promoter; 50 μM 2-bromopalmitate, 15 min): significantly inhibited
- inhibition of PACAP(28-38)- or TAT-induced PACAP promoter activity (PACAP promoter; 50 μM 2-bromopalmitate, 15 min): significantly inhibited
- inhibition of PACAP(28-38)- or TAT-induced PACAP expression (PACAP; 50 μM 2-bromopalmitate, 30 min, ELISA): inhibited
- truncated forms of PAC1-R with molecular weight smaller than 35 kDa (PAC1-R [8]; 50 μM 2-bromopalmitate with PACAP(28-38) or TAT, Western blot): decrease
- inhibition of PACAP(28-38)- or TAT-induced PAC1-R expression (PAC1-R [8]; 50 μM 2-bromopalmitate, 30 min, Western blot): inhibited
- inhibition of oxidative stress-induced nuclear translocation and increase of PAC1-R expression (PAC1-R [10]; ref [23]): can inhibit

B1: PACAP(28-38) (peptide)
peptide: GKRYKQRVKNK
modifications: ends and bridges not checked
- Ka [12]: 635000 M⁻¹

B2: TAT (peptide)
peptide: GRKKRRQRRRP
- Ka [12]: 503000 M⁻¹
